Lmaj promast – inhibitors of Leishmania major promastigote growth; inhibition, % at 10 µM; Leishmania major promastigotes, resazurin fluorescence viability; 200,000 tested, 9% active; in the data active = inhibition above about 50%;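 also: promastigotes grown with compound for 44 hours at 28 °C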
HSV augment – HSV replication enhancement | HSV replication augmentation in cells, fold increase | maximum fold increase | 220,000 tested, 0.005% active | AID 1956; in the data active = maximum fold increase above about 1.5; inconclusive = no clear call, values can overlap the other calls; tested in PC3 cells
bCat nuc transl – modulators of beta-catenin nuclear translocation | HeLa beta-catenin nuclear translocation, immunofluorescence imaging | nuclear translocation activity, % at 5 µM | 190,000 tested, 0.3% active;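 active = nuclear translocation activity above 50% at 5 µM, with a well cell count of 50 or more; inconclusive = wells under 50 cells across six images, flagged as toxic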;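 also: per-cell ratio of nuclear to cytoplasmic median beta-catenin stain intensity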
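Assay system: human HeLa cells, native beta-catenin; doses: 5 µM primary, 0.02–20 µM confirmation; incubation: compound treatment 24 h, 37°C, 5% CO2; technique: fluorescence imaging of beta-catenin antibody stain plus DAPI; measure: % activation, nuclear-to-cytoplasmic median beta-catenin signal ratio per cell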
Dynein transport – blocks dynein driven cargo transport along microtubules. 220,000 tested, 0.47% active. 3617.4 mouse cells, GR-EGFP nuclear translocation imaging; test concentration mostly 20 µM; stimulated with dexamethasone, 1 µM; hits give low values. z-score, hits read low;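 active = plate z-score of nuclear minus cytoplasmic receptor signal below a set negative limit, without overly bright fluorescence or cell loss, cut at about -3.5 in these data, passing the limit was not always enough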;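 also: z-score of nuclear minus cytoplasmic ring GR-EGFP intensity difference per well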
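Buffer or medium – tet-free medium with charcoal-stripped serum · Signal – automated 10x imaging of fixed Hoechst-stained cells · Also added – dexamethasone agonist, 1.0 µM final, for 30 min · Incubation – induction 48 h, compound 1 h, agonist 30 min · Read-out – GR-EGFP nuclear translocation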
MT stabilizer – microtubule stabilizers in HeLa cells. HeLa tubulin immunostaining HCS, 24 h; share of cells brighter than vehicle mean+2SD. % tubulin-high responders, % at 10 µM. 200,000 tested, 0.83% active;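 active = plate Z-score above 3 for both tubulin-high and condensed-nucleus cell shares, with cell loss under 80%, at 10 µM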;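 also: anti alpha tubulin signal scored within the nucleus-defined area of each cell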
Dynein confirm – dynein cargo transport inhibition, confirmation; AID 463116; calls only at 20 µM; 3617.4 GR-EGFP nuclear translocation imaging, dexamethasone-induced; 1,000 tested, 69% active; shares compounds with Dynein transport;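 active = inhibition of receptor movement into the nucleus at or above a set limit in both runs, with normal cell brightness and cell count; inconclusive = limit reached in only one run, brightness and count normal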;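 also: dexamethasone at 1 µM final in well for 30 min; nuclear minus cytoplasmic GR-EGFP mean intensity difference in channel 2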
Hits are given with their value. The list is not random: actives were taken first. Their share in the collection is about 8.9%.

For Cc1ccccc1N1C(=O)CC(Sc2nnc(-c3ccccc3)o2)C1=O (stereo unspecified) the results were Lmaj promast inactive, HSV augment inactive, bCat nuc transl inactive, Dynein transport -7.27, MT stabilizer inactive and Dynein confirm active.
For CCN(CC)CCC(=O)NC(C)(C)Cc1ccc(O)cc1 the results were Lmaj promast inactive, HSV augment inactive, bCat nuc transl inactive, Dynein transport inactive and MT stabilizer inactive.
Screening Clc1ccc(CSc2nnc(-c3ccc4c(c3)OCO4)o2)cc1 returned Lmaj promast inactive, HSV augment inactive, bCat nuc transl inactive, Dynein transport inactive and MT stabilizer inactive.
`Cc1ccc(N(C(=O)CCl)C(C(=O)NC2CCCCC2)c2cccnc2)cc1C` (stereo unspecified) gave Lmaj promast 100.4, HSV augment inactive, bCat nuc transl inactive, Dynein transport -4.06, MT stabilizer inactive and Dynein confirm active.
Screening CCOC(=O)c1cc(-c2ccc(/C=C3/C(=O)NC(=O)C(C#N)=C3C)o2)ccc1Cl returned Lmaj promast inactive, HSV augment inactive, Dynein transport -3.6, MT stabilizer inactive and Dynein confirm active.
Screening Cc1cccc(NC(=O)CN2C(=O)N/C(=C/c3ccc(C)s3)C2=O)c1 returned Lmaj promast inactive, HSV augment inconclusive, bCat nuc transl inactive, Dynein transport inactive, MT stabilizer inactive and Dynein confirm inconclusive.
For CCOC(=O)/C(=C\c1cccc(O)c1)c1nc2sc(C)c(C)c2c(=O)[nH]1 the results were Lmaj promast 99.5, HSV augment inactive, bCat nuc transl inactive, Dynein transport -4.44, MT stabilizer inactive and Dynein confirm active.
`O=C(O)CC(c1cccc([N+](=O)[O-])c1)N1Cc2ccccc2C1=O` (stereo unspecified) gave Lmaj promast inactive, HSV augment inactive, bCat nuc transl inactive, Dynein transport inactive and MT stabilizer inactive.
`O=c1[nH]c2ccc(NS(=O)(=O)c3ccc([N+](=O)[O-])cc3)cc2[nH]1` gave Lmaj promast inactive, HSV augment inactive, bCat nuc transl inactive, Dynein transport inactive and MT stabilizer inactive.
COc1cc(/C=N/NC(=O)c2cccnc2)ccc1OS(=O)(=O)c1ccc(C)cc1 was read as Lmaj promast inactive, HSV augment inactive, bCat nuc transl inactive, Dynein transport inactive and MT stabilizer inactive.
Screening Clc1nc(CN2CCCCC2)nc2sc3c(c12)CCCC3 returned Lmaj promast inactive, HSV augment inactive, bCat nuc transl inactive, Dynein transport -3.7, MT stabilizer inactive and Dynein confirm inactive.
`Cc1cc(C)n(-c2nc(NCCN(C)C)c3c4c(sc3n2)CCCC4)n1` gave HSV augment inactive, bCat nuc transl inactive, Dynein transport -4.6 and Dynein confirm inactive.
COc1ccc(C(=O)NNC(=S)NC(=O)c2ccc(Br)o2)cc1OC was read as Lmaj promast inactive, HSV augment inactive, bCat nuc transl inactive, Dynein transport inactive and MT stabilizer inactive.
For COc1ccc(-c2csc3nc(-c4cccnc4)nc(Cl)c23)cc1OC the results were Lmaj promast 54, HSV augment inactive, bCat nuc transl inactive, Dynein transport -4.4, MT stabilizer inactive and Dynein confirm active.
Screening CCN(CC)c1ccc(/C=N/NC(=O)C(O)(c2ccccc2)c2ccccc2)o1 returned Lmaj promast inactive, HSV augment inactive, bCat nuc transl inactive, Dynein transport -4.9, MT stabilizer inactive and Dynein confirm inactive.
For COc1ccc(CCN2CN(S(=O)(=O)c3ccccc3)c3nc4ccccc4nc32)cc1 the results were Lmaj promast inactive, HSV augment inactive, bCat nuc transl inactive, Dynein transport inactive and MT stabilizer inactive.
`CCOC(=O)CC1C(=O)NCCN1c1nc2ccc(C)cn2c(=O)c1/C=C1\SC(=S)N(C(C)CC)C1=O` (stereo unspecified) gave HSV augment inconclusive, bCat nuc transl inactive, Dynein transport inactive and Dynein confirm active.
`CC(=O)c1c(N2CCCCC2)nc(=S)n(Cc2ccccc2)c1C` gave Lmaj promast inactive, HSV augment inactive, bCat nuc transl inactive, Dynein transport inactive and MT stabilizer inactive.
`Cc1cc(C)nc(Sc2ncnc(N)c2[N+](=O)[O-])n1` gave Lmaj promast 57.9, HSV augment inactive, bCat nuc transl inactive, Dynein transport -5.38, MT stabilizer inactive and Dynein confirm inconclusive.
For O=C(CCC(=O)Nc1ccc(Cl)cc1Cl)N/N=C/c1ccc([N+](=O)[O-])o1 the results were Lmaj promast 101, HSV augment inactive, bCat nuc transl inactive, Dynein transport -5.2, MT stabilizer inactive and Dynein confirm active.
`CCC(C)(C(=O)NC1CCCC1)N(CC1CCCO1)C(=O)c1ccc2c(c1)OCO2` (stereo unspecified) gave Lmaj promast inactive, HSV augment inactive, bCat nuc transl inactive, Dynein transport inactive and MT stabilizer inactive.
Screening COc1ccc(CN(CCC(c2ccco2)C(C)C)C(C)=O)cc1OC (stereo unspecified) returned HSV augment inactive, bCat nuc transl inactive and Dynein transport inactive.
Screening CCN(CC)c1nc(N(CC)CC)[nH]c(=O)n1 returned Lmaj promast inactive, HSV augment inactive, Dynein transport inactive and MT stabilizer inactive.
For O=[N+]([O-])/C=C/c1cn(Cc2ccccc2)c2ccccc12 the results were Lmaj promast 95.6, HSV augment inactive, bCat nuc transl inactive, Dynein transport -4.62, MT stabilizer inactive and Dynein confirm inconclusive.
For CCC(c1nnc(SCC(=O)Nc2cccnc2Cl)n1-c1ccccc1)N(C)C (stereo unspecified) the results were Lmaj promast inactive, HSV augment inactive, bCat nuc transl inactive, Dynein transport inactive and MT stabilizer inactive.
For Cc1ccc(NC(=S)N(CCN(C)C)Cc2cc3cccc(C)c3[nH]c2=O)cc1 the results were Lmaj promast inactive, HSV augment inactive, bCat nuc transl inactive, Dynein transport inactive and MT stabilizer inactive.
For CCC(C(=O)NC(C)(C)C)N(C(=O)Cn1nnc(-c2cccs2)n1)c1cnc2ccccc2c1 (stereo unspecified) the results were Lmaj promast inactive, HSV augment inactive, bCat nuc transl inactive, Dynein transport inactive and MT stabilizer inactive.
Screening CN(C)c1ccc(/C=C/C(=O)c2cccc(Br)c2)cc1 returned Lmaj promast inactive, bCat nuc transl inactive, Dynein transport inactive, MT stabilizer 13.7 and Dynein confirm active.
`O=[N+]([O-])c1ccc(N/N=C/c2cn(Cc3ccc(F)cc3)c3ccccc23)nc1` gave Lmaj promast inactive, bCat nuc transl inactive, Dynein transport inactive, MT stabilizer inactive and Dynein confirm inconclusive.
CCn1nc([N+](=O)[O-])c(C(C#N)c2nc3cc(C(F)(F)F)ccc3s2)c(Cl)c1=O (stereo unspecified) was read as Lmaj promast inactive, HSV augment inactive, bCat nuc transl inactive, Dynein transport -4.4, MT stabilizer inactive and Dynein confirm active.
Screening O=C(NC1CCCC1)C(c1ccsc1)N(CCc1ccccc1)C(=O)Cc1cccs1 (stereo unspecified) returned Lmaj promast inactive, HSV augment inactive, bCat nuc transl inactive, Dynein transport inactive and MT stabilizer inactive.
For O=C(NCc1cccnc1)/C(=C/c1ccc(-c2cccc(Cl)c2)o1)S(=O)(=O)c1ccccc1 the results were Lmaj promast 100.4, HSV augment inactive, bCat nuc transl 54.8, Dynein transport -3.85, MT stabilizer 25.6 and Dynein confirm active.
Screening Cc1ccc(SC(=O)c2c([N+](=O)[O-])c(C)nn2C)cc1 returned HSV augment inactive, bCat nuc transl inactive, Dynein transport -4.24 and Dynein confirm active.

High-throughput results (PubChem)
